# ChEMBL document CHEMBL1833790, “N-(2-{3-[3,5-bis(trifluoromethyl)phenyl]ureido}ethyl)-glycyrrhetinamide (6b): a novel anticancer glycyrrhetinic acid derivative that targets the proteasome and displays anti-kinase activity” (J Med Chem, 2011)
# The source made the active and inactive calls. No cut-off for these calls is given here.
# How the values were obtained:
# U-373MG ATCC [1] = assay: Activation of chymotrypsin-like activity of 20S proteasome in human U373 cells at 90 uM after 2 days by bioluminescence assay; assay type: cell-based
# How it was run: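 Chymotrypsin-like site, substrate Suc-LLVY-Glo. U373 cells were seeded at 5000 cells/mL for 48 h and exposed two days. After a PBS wash and 0.025% digitonin permeabilisation, Proteasome-Glo reagent was added. Bioluminescence was read after 10 min dark incubation. Triplicates, normalised by a concurrent MTT viability assay run in identical conditions.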
# U-373MG ATCC [2] = assay: Inhibition of trypsin-like activity of 20S proteasome in human U373 cells at 90 uM after 2 days by bioluminescence assay; assay type: cell-based
# How it was run: (§1)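 U373 GBM cells seeded at 5000 cells/mL and grown 48 h, then treated for two days. Cells washed in PBS and permeabilised with 0.025% digitonin. Proteasome-Glo reagent added with Suc-LLVY-Glo (chymotrypsin-like), Z-LRR-Glo (trypsin-like) or Z-nLPnLD-Glo (caspase-like) substrate. Luminescence read after 10 min in the dark and normalised to a parallel MTT viability assay; triplicates. MG-132 at 0.5 μM used as reference.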
# U-373MG ATCC [3] = assay: Activation of caspase-like activity of 20S proteasome in human U373 cells at 90 uM after 2 days by bioluminescence assay; assay type: cell-based
# How it was run: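 Caspase-like site, substrate Z-nLPnLD-Glo. U373 cells were plated at 5000 cells/mL for 48 h, then treated two days. Cells were PBS-washed and permeabilised with 0.025% digitonin before Proteasome-Glo reagent was added. Luminescence was read after 10 min in the dark. Triplicates, normalised to a parallel MTT viability assay under identical conditions.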
# [4] = Chemical stability of the compound in MEM cell culture medium after 7 days by HPLC analysis; assay type: physicochemical; details: read-out: Stability
# How it was run: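 Compound incubated in MEM culture medium at 37 °C for 7 days, then analysed by HPLC on RX-C8 (5 μm) column with MeOH–water 90:10 (0.1% TFA), diode-array detection. Expressed as % of incubated compound recovered.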
# A549 [5] = assay: Growth inhibition in apoptosis-resistant human A549 after 3 days by MTT assay; assay type: functional; details: A549, 72 h
# How it was run: (§2)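 Cells grown in RPMI with 10% heat-inactivated FCS, 4 mM glutamine, gentamicin and penicillin–streptomycin. Drug exposure 3 days, growth read by MTT colorimetric assay. Nine concentrations from 0.01 to 100 μM in semilog steps, six replicates each; IC50 derived per cell line.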
# SK-MEL-28 = assay: Growth inhibition in apoptosis-resistant human SK-MEL-28 after 3 days by MTT assay; assay type: functional; details: SK-MEL-28, 72 h; how it was run: as §2
# T98G = assay: Growth inhibition in apoptosis-resistant human T98G after 3 days by MTT assay; assay type: functional; details: 72 h; how it was run: as §2
# [6] = Growth inhibition in apoptosis-resistant human U373 after 3 days by MTT assay; assay type: functional, U-373MG ATCC; details: U373 MG, 72 h; how it was run: as §2
# Hs 683 = assay: Growth inhibition in apoptosis-sensitive human Hs683 after 3 days by MTT assay; assay type: functional; details: Hs 683, 72 h; how it was run: as §2
# PC-3 = assay: Growth inhibition in apoptosis-sensitive human PC3 after 3 days by MTT assay; assay type: functional; details: PC-3, 72 h; how it was run: as §2
# MCF7 = assay: Growth inhibition in apoptosis-sensitive human MCF7 after 3 days by MTT assay; assay type: functional; details: MCF7, 72 h; how it was run: as §2
# B16-F10 = assay: Growth inhibition in mouse B16F10 after 3 days by MTT assay; assay type: functional; details: B16-F10, 72 h; how it was run: as §2
# [7] = Cell cycle arrest in human U373 cells assessed as accumulation of cells in G1 phase at 80 uM after 48 to 72 hrs by TUNEL-based flow cytometric analysis; assay type: functional; details: U-373MG ATCC
# How it was run: (§3)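 A549 NSCLC and U373 GBM cells were treated 48 or 72 h and analysed with the APO AF kit. TUNEL labelling ran 1 h at 37 °C, followed by propidium iodide (5 μg/mL) with RNase. Apoptotic fraction and % cells in G1 were measured by flow cytometry. Kit negative/positive controls and 1 μM narciclasine-treated PC-3 cells served as controls.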
# A549 [8] = assay: Cell cycle arrest in human A549 cells assessed as accumulation of cells in G1 phase at 100 uM after 48 to 72 hrs by TUNEL-based flow cytometric analysis; assay type: functional; how it was run: as §3
# [9] = molecular target: T1, Peroxisome proliferator-activated receptor gamma (Homo sapiens) (UniProt P37231); assay: Activation of PPARgamma activity in human U373 cells at 90 uM after 6 hrs by spectrophotometric analysis relative to control; details: U-373MG ATCC
# T1 sequence (whole entry): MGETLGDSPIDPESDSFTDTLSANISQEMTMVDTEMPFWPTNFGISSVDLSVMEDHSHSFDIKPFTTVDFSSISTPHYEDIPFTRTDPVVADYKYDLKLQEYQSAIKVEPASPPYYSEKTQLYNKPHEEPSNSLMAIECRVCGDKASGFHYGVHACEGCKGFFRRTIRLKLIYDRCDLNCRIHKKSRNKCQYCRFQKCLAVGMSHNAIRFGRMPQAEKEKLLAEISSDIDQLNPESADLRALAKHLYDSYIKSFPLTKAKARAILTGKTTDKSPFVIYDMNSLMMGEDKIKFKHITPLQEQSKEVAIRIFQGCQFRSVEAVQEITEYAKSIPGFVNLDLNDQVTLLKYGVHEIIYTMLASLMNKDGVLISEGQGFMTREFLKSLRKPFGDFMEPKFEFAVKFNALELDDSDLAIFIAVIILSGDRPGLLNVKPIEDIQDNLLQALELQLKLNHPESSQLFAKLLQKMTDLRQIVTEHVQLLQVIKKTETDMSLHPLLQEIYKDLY
# [10] = molecular target: Insulin-like growth factor 1 receptor (Homo sapiens) (UniProt P08069); assay: Inhibition of IGF-R1 at 1 uM by radiometric assay
# Sequence of Insulin-like growth factor 1 receptor (Homo sapiens) (P08069 31-736 limits assumed): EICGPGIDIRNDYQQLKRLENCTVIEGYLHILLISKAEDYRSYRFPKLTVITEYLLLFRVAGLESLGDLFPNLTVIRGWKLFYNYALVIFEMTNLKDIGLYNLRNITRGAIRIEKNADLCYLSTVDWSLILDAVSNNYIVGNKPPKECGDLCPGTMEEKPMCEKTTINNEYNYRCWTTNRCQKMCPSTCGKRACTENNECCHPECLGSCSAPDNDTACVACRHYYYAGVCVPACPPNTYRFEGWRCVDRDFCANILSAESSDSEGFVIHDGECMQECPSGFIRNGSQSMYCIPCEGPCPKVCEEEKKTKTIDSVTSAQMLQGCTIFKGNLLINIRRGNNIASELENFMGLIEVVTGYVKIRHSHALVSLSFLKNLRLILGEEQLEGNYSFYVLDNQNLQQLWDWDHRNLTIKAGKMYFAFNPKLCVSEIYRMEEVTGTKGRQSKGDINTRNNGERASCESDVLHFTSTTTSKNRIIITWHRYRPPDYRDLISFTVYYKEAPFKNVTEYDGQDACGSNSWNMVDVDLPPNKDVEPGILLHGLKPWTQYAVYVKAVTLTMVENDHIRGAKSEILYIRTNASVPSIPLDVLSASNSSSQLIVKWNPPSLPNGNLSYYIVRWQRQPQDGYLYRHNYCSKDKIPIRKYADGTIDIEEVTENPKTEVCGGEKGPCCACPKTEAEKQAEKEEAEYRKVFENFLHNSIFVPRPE
# Sequence of Insulin-like growth factor 1 receptor (Homo sapiens) (P08069 741-1367 limits assumed): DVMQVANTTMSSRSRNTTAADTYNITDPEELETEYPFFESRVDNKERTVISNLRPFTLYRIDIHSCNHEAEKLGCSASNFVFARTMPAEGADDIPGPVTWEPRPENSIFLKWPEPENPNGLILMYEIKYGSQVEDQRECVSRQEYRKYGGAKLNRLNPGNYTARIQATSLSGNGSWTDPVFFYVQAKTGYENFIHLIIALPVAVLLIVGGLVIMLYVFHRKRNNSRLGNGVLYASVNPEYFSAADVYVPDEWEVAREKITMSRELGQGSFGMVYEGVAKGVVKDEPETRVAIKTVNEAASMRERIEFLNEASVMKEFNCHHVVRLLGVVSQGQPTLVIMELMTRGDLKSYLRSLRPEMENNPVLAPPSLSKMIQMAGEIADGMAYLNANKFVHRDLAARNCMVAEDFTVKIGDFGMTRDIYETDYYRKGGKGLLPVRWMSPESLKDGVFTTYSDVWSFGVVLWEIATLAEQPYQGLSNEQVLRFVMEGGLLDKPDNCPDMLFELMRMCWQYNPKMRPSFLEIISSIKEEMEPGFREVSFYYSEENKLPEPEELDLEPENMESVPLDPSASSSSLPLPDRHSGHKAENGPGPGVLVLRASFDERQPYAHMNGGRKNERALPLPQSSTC
# [11] = molecular target: Megakaryocyte-associated tyrosine-protein kinase (Homo sapiens) (UniProt P42679); assay: Inhibition of MATK at 1 uM by radiometric assay
# Sequence of Megakaryocyte-associated tyrosine-protein kinase (Homo sapiens) (P42679 whole entry): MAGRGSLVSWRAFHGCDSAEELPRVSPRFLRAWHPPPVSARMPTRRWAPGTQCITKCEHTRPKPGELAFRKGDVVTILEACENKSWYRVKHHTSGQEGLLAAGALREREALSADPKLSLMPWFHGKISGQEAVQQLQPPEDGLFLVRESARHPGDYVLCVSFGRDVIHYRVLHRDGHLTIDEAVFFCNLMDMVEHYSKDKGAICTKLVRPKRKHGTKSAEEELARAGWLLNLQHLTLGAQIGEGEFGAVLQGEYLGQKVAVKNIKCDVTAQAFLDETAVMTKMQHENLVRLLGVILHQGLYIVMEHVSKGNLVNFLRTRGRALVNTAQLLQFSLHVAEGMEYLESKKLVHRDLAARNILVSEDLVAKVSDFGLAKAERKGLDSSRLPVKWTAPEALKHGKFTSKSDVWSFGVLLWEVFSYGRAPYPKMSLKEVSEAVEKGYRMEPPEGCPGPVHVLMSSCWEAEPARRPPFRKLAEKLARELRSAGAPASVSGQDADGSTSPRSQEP
# [12] = molecular target: T1, Peroxisome proliferator-activated receptor gamma (Homo sapiens); assay: Activation of PPARgamma activity in human U373 cells at 90 uM after 6 hrs by spectrophotometric analysis relative to control; assay type: cell-based; details: U-373MG ATCC, 7 uM, in the assay text read “at 7 uM” for “at 90 uM”
# How it was run: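 U373 glioblastoma cells were exposed for 6 h. Nuclear extracts were prepared by hypotonic buffer, NP-40 lysis and a protease-inhibitor extraction buffer. Extracts were bound overnight at 4 °C in a PPAR-γ transcription-factor plate, then probed with primary antibody and HRP anti-rabbit secondary, 1 h each at room temperature. Developer ran 45 min, read at 450 nm. Triplicates, mean ± SD versus control.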
# U-373MG ATCC [13] = assay: Inhibition of chymotrypsin-like activity of 20S proteasome in human U373 at 7 uM after 2 days by bioluminescence assay; assay type: cell-based; how it was run: as §1
# U-373MG ATCC [14] = assay: Inhibition of trypsin-like activity of 20S proteasome in human U373 cells at 7 uM after 2 days by bioluminescence assay; assay type: cell-based; how it was run: as §1
# U-373MG ATCC [15] = assay: Inhibition of caspase-like activity of 20S proteasome in human U373 cells at 7 uM after 2 days by bioluminescence assay; assay type: cell-based; how it was run: as §1
# U-373MG ATCC [16] = assay: Inhibition of chymotrypsin-like activity of 20S proteasome in human U373 cells at 60 uM after 2 days by bioluminescence assay; assay type: cell-based; how it was run: as §1
# U-373MG ATCC [17] = assay: Inhibition of trypsin-like activity of 20S proteasome in human U373 cells at 60 uM after 2 days by bioluminescence assay; assay type: cell-based; how it was run: as §1
# U-373MG ATCC [18] = assay: Inhibition of caspase-like activity of 20S proteasome in human U373 cells at 60 uM after 2 days by bioluminescence assay; assay type: cell-based; how it was run: as §1
# U-373MG ATCC [19] = assay: Inhibition of chymotrypsin-like activity of 20S proteasome in human U373 cells at 0.5 uM after 2 days by bioluminescence assay; assay type: cell-based; how it was run: as §1
# U-373MG ATCC [20] = assay: Inhibition of trypsin-like activity of 20S proteasome in human U373 cells at 0.5 uM after 2 days by bioluminescence assay; assay type: cell-based; how it was run: as §1
# U-373MG ATCC [21] = assay: Inhibition of caspase-like activity of 20S proteasome in human U373 cells at 0.5 uM after 2 days by bioluminescence assay; assay type: cell-based; how it was run: as §1
# A549 [22] = assay: Cytostatic activity against human A549 cells assessed as accumulation of cells in G1 phase at 10 uM after 48 to 72 hrs by TUNEL-based flow cytometric analysis; assay type: functional, cell-based; how it was run: as §3
# U-373MG ATCC [23] = assay: Cytostatic activity against human U373 cells assessed as accumulation of cells in G1 phase at 10 uM after 48 to 72 hrs by TUNEL-based flow cytometric analysis; assay type: functional, cell-based; how it was run: as §3
# A549 [24] = assay: Induction of apoptosis in human A549 cells assessed as proapoptotic effect at 10 uM after 48 to 72 hrs by TUNEL-based flow cytometric analysis; assay type: functional, cell-based; how it was run: as §3
# U-373MG ATCC [25] = assay: Induction of apoptosis in human U373 cells assessed as proapoptotic effect at 10 uM after 48 to 72 hrs by TUNEL-based flow cytometric analysis; assay type: functional, cell-based; how it was run: as §3
# [26] = molecular target: ALK tyrosine kinase receptor (Homo sapiens) (UniProt Q9UM73); assay: Inhibition of ALK at 1 uM by radiometric assay
# Sequence of ALK tyrosine kinase receptor (Homo sapiens) (Q9UM73 19-1620 limits assumed): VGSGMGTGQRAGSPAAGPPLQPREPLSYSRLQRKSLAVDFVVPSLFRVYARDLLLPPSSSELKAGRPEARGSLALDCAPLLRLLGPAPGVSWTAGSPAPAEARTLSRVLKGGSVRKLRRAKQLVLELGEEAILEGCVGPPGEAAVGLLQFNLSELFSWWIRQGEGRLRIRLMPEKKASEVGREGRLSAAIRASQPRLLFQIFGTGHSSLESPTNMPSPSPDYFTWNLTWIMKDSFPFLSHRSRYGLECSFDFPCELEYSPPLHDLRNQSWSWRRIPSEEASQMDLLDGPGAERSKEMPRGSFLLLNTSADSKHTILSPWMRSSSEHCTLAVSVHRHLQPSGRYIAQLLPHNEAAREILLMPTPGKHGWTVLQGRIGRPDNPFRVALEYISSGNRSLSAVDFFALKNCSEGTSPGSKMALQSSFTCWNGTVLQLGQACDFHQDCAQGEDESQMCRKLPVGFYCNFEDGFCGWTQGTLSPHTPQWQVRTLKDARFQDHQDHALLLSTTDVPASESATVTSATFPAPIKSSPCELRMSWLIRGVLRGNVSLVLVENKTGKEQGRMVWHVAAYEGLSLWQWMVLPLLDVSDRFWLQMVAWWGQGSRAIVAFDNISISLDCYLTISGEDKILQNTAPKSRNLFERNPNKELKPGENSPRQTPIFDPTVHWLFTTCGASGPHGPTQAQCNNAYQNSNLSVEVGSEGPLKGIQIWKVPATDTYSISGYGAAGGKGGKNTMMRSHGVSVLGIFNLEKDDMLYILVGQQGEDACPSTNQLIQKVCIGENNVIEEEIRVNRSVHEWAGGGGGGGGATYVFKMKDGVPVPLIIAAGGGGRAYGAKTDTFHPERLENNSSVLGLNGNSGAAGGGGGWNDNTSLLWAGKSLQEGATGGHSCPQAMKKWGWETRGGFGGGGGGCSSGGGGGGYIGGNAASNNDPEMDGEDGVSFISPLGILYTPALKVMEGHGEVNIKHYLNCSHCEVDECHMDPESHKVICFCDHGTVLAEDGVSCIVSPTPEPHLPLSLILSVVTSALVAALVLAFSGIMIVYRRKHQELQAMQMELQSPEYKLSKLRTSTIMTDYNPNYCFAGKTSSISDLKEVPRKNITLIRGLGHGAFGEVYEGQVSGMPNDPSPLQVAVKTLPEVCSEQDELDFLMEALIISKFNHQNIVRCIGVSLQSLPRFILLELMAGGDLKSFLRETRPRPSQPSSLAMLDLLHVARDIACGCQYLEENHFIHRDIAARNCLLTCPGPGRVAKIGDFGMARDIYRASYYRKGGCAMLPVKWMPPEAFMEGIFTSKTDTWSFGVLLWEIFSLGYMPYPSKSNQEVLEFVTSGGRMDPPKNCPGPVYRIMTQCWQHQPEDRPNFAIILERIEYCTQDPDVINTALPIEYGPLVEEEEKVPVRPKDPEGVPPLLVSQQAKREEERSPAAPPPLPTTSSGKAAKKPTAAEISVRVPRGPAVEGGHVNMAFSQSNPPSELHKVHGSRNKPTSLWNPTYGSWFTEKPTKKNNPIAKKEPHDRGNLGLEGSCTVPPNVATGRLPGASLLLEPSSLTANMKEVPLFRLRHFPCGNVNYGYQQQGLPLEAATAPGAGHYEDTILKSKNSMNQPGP
# How it was run: (§4)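 Radiometric ³³PanQinase activity assay across a panel of 333 protein kinases. Compound added from a 2 × 10⁻⁵ M working solution in 10% DMSO (diluted in water from a 100% DMSO stock), giving 1 μM final in the assay.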
# [27] = molecular target: Cytoplasmic tyrosine-protein kinase BMX (Homo sapiens) (UniProt P51813); assay: Inhibition of BMX at 1 uM by radiometric assay; how it was run: as §4
# [28] = molecular target: Serine/threonine-protein kinase PAK 2 (Homo sapiens) (UniProt Q13177); assay: Inhibition of PAK2 at 1 uM by radiometric assay
# Sequence of Serine/threonine-protein kinase PAK 2 (Homo sapiens) (Q13177 whole entry): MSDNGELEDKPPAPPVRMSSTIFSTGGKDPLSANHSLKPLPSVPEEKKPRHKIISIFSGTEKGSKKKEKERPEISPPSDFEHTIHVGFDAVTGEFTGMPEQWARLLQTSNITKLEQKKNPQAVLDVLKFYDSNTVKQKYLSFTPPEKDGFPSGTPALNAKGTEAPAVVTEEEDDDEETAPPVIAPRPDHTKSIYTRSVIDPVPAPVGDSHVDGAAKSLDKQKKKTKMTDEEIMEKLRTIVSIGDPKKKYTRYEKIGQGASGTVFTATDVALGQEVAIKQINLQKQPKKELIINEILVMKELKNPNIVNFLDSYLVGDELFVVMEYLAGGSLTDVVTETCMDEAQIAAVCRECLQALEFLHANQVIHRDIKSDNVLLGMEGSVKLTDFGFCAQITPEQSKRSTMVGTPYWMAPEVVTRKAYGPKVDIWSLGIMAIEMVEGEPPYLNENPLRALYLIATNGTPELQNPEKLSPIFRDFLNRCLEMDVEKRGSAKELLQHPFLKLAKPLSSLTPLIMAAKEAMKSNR
# [29] = molecular target: Ephrin type-B receptor 1 (Homo sapiens) (UniProt P54762); assay: Inhibition of EPHB1 at 1 uM by radiometric assay; how it was run: as §4
# [30] = molecular target: Ephrin type-B receptor 4 (Homo sapiens) (UniProt P54760); assay: Inhibition of EPHB4 at 1 uM by radiometric assay; how it was run: as §4
# [31] = molecular target: Tyrosine-protein kinase ZAP-70 (Homo sapiens) (UniProt P43403); assay: Inhibition of ZAP70 at 1 uM by radiometric assay
# [32] = molecular target: Fibroblast growth factor receptor 2 (Homo sapiens) (UniProt P21802); assay: Inhibition of FGFR2 at 1 uM by radiometric assay; how it was run: as §4
# Sequence of Fibroblast growth factor receptor 2 (Homo sapiens) (P21802 22-821 limits assumed): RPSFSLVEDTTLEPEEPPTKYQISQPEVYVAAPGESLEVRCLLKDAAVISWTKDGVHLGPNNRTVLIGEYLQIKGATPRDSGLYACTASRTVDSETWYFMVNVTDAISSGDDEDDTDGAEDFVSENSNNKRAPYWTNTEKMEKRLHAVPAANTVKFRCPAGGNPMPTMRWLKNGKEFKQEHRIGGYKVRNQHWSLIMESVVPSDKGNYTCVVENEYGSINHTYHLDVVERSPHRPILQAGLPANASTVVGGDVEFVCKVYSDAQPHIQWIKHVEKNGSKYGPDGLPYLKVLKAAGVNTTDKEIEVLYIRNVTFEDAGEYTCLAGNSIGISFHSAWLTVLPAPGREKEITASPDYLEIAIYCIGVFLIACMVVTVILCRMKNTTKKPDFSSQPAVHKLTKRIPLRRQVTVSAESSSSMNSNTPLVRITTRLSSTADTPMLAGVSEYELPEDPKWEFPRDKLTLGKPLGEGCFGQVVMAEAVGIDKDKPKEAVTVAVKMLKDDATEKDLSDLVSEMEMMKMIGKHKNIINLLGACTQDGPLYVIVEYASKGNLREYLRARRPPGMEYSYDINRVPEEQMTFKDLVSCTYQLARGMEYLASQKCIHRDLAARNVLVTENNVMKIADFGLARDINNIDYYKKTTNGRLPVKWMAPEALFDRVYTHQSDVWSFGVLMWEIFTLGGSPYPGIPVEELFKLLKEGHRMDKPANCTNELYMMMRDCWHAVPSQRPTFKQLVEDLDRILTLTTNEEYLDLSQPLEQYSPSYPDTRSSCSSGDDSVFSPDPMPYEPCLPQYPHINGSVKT
# [33] = molecular target: Tyrosine-protein kinase Fes/Fps (Homo sapiens) (UniProt P07332); assay: Inhibition of FES at 1 uM by radiometric assay; how it was run: as §4
# [34] = molecular target: Tyrosine-protein kinase Fyn (Homo sapiens) (UniProt P06241); assay: Inhibition of FYN at 1 uM by radiometric assay
smiles,measurement,setting,value
CC1(C)[C@@H](O)CC[C@]2(C)[C@H]3C(=O)C=C4[C@@H]5C[C@@](C)(C(=O)O)CC[C@]5(C)CC[C@@]4(C)[C@]3(C)CC[C@@H]12 [ENOXOLONE],Activity,U-373MG ATCC [1],Active
same,inhibition,U-373MG ATCC [2],Active
same,Activity,U-373MG ATCC [3],Active
same,remaining at 168 h,[4],98%
same,GI50,A549 [5],> 100 µM
same,GI50,SK-MEL-28,92 µM
same,GI50,T98G,85 µM
same,GI50,[6],83 µM
same,GI50,Hs 683,84 µM
same,GI50,PC-3,80 µM
same,GI50,MCF7,76 µM
same,GI50,B16-F10,37 µM
same,Activity,[7],inactive
same,Activity,A549 [8],inactive
same,Activity,[9],Active
CC1(C)[C@@H](O)CC[C@]2(C)[C@H]3C(=O)C=C4[C@@H]5C[C@@](C)(C(=O)NCCNC(=O)Nc6cc(C(F)(F)F)cc(C(F)(F)F)c6)CC[C@]5(C)CC[C@@]4(C)[C@]3(C)CC[C@@H]12,inhibition,[10],64%
same,inhibition,[11],50%
same,Activity,[12],Active
same,inhibition,U-373MG ATCC [13],Active
same,inhibition,U-373MG ATCC [14],Active
same,inhibition,U-373MG ATCC [15],Active
same,inhibition,U-373MG ATCC [16],Active
same,inhibition,U-373MG ATCC [17],Active
same,inhibition,U-373MG ATCC [18],Active
same,inhibition,U-373MG ATCC [19],Active
same,inhibition,U-373MG ATCC [20],Active
same,inhibition,U-373MG ATCC [21],Active
same,remaining at 168 h,[4],98%
same,GI50,A549 [5],7 µM
same,GI50,SK-MEL-28,9 µM
same,GI50,T98G,12 µM
same,GI50,[6],6 µM
same,GI50,Hs 683,6 µM
same,GI50,PC-3,8 µM
same,GI50,MCF7,4 µM
same,GI50,B16-F10,4 µM
same,Activity,A549 [22],inactive
same,Activity,U-373MG ATCC [23],inactive
same,Activity,A549 [24],inactive
same,Activity,U-373MG ATCC [25],inactive
same,inhibition,[26],69%
same,inhibition,[27],52%
same,inhibition,[28],51%
same,inhibition,[29],64%
same,inhibition,[30],64%
same,inhibition,[31],67%
same,inhibition,[32],67%
same,inhibition,[33],59%
same,inhibition,[34],72%
